High-throughput results: PubChem BioAssay, Johns Hopkins Ion Channel Center
TRPC4 PAM = TRPC4 (mouse) allosteric potentiation; Q9QUQ5; HEK293 TRPC4beta/mu-opioid, DAMGO EC20, Fluo-4 Ca2+ flux; stronger effect = higher value; B-score at 10 µM; 0.42% of 310,000 active; AID 2227;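 active means B-score of calcium response area above 5 SD of library B-scores, with initial fluorescence ratio within 5 SD of library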;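 further: B-score of integrated fluorescence ratio over time as area under calcium response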
TRPC6 inhibitor = blocks the mouse TRPC6 cation channel; B-score at 10 µM; AID 2553; 1.1% of 310,000 active; HEK293-TRPC6, membrane potential dye, ACh-evoked depolarization; stronger effect = lower value; Q61143;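 active means B-score under library mean minus 3 SD, initial fluorescence not abnormally high, positive integrated signal ratio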;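 further: B-score derived from integrated fluorescence ratio over the kinetic read; more negative B-score means stronger inhibition of depolarization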
TRPC4 block = blocks the mouse TRPC4 cation channel; HEK293 TRPC4beta/mu-opioid, DAMGO-evoked Fluo4 calcium flux; stronger effect = lower value; B-score at 10 µM; 0.39% of 300,000 active;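 active means B-score over 3 SD under the library average, no early fluorescence shift, positive overall ratio signal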
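material = TRPC4beta/mu-opioid receptor HEK293 cell line | probe or stimulus = sequential submaximal and maximal DAMGO stimulation | compound dosing = one concentration per compound | measured by = Fluo4 Ca2+ flux fluorescence | evaluation = integrated fluorescence ratio relative to baseline, converted to per-well B score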
Kir21 block = inhibitors of mouse Kir2.1 inward-rectifier potassium channel; P35561; HEK293-Kir2.1, FluxOR thallium flux fluorescence; stronger effect = lower value; B-score at 10 µM; 0.85% of 310,000 active;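 active means fluorescence ratio B-score at or below minus 3 SD of library scores, with starting-brightness B-score within 2 SD, cut at about -4.2 in these data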;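 further: channel flux triggered by added potassium and thallium sulfate stimulus; B-score of peak minus minimum fluorescence over baseline after thallium stimulus; more negative B-score means stronger Kir2.1 block with less thallium influx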
TRPC6 act = activators of mouse TRPC6 channel; AID 2550; 0.13% of 310,000 active; HEK293-TRPC6 membrane potential dye fluorescence; stronger effect = higher value; B-score at 10 µM;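 active means B-score of the integrated fluorescence ratio above library mean plus 3 SD, and starting fluorescence ratio within library mean plus 5 SD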;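 further: higher score means more depolarization so channel activation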
TRPC4 act = activators of mouse TRPC4 channel. HEK293 TRPC4beta/mu-opioid, Fluo4 calcium fluorescence; stronger effect = higher value. Q9QUQ5. B-score at 10 µM. 0.49% of 310,000 active;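 active means B-score above 5 SD of library B-scores, and initial fluorescence ratio not above library mean plus 5 SD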;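 further: positive B-score marks a calcium rise read as TRPC4 activation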
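Assay system: HEK293 stable line with TRPC4beta plus mu-opioid receptor. Times: dye 45 min RT, read 110 s. Measured by: kinetic Fluo4 calcium fluorescence. Measure: B score of integrated ratio. Controls: assay buffer as low control, maximal DAMGO as high control.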
* hit, by the source's call; i = inactive. Rows were chosen to be rich in hits. Some 2.9% of all compounds tested hit in one or more screens of this group.

SMILES	TRPC4 PAM	TRPC6 inhibitor	TRPC4 block	Kir21 block	TRPC6 act	TRPC4 act
CCN1CCN(C(c2cc3cccc(C)c3[nH]c2=O)c2nnnn2Cc2ccccc2)CC1 (configuration not stated)	i	i	i	1.25	i	76*
COC(=O)N1CCN(c2ccc(C)c(C)c2)CC1	i	i	i	1.18	i	i
OCCC1CN(Cc2cccn2-c2cccnc2)CCN1CCc1ccccc1 (configuration not stated)	i	i	-5*	0.66	i	i
Cc1cc(C)c2nc(C(F)(F)F)c(C#N)c(N)c2c1	i	i	i	0.84	i	i
COc1ccc(-c2cc(C)no2)cc1S(=O)(=O)NCCCN(C)Cc1ccccc1	14*	i	i	-2.28	i	i
Cc1nc(Cl)sc1C(=O)Nc1ccc(Cl)cc1	i	i	i	0.9	i	i
C=CCNC(=S)N(CC)c1cccc2ccccc12	i	i	i	-5.32*	i	i
Cc1ccc(OCCN2CCN(C(=O)CCC(=O)Nc3nnc(CC(C)C)s3)CC2)cc1	i	i	i	1.04	i	i
CCCCCCc1c(O)nc(SCCN(C)C)[nH]c1=O	i	i	i	0.15	i	65*
COc1ccc(CNC(c2ccccc2)c2ccc(Cl)cc2)cc1 (configuration not stated)	i	i	i	0	i	i
COCCCN1C(=O)c2[nH]nc(-c3ccccc3O)c2C1c1ccc(Cl)cc1 (configuration not stated)	13*	i	i	0.08	i	i
CCOc1ccc(OCCC(=O)OCC(=O)Nc2cc(OCC)c(N3CCOCC3)cc2OCC)cc1	i	i	i	-2.37	i	i
O=C(/C=C/c1ccc2c(c1)OCO2)Nc1cccnc1	i	i	i	-0.04	i	i
C=CCn1c(=N)n(CC(=O)OC)c2ccccc21	i	i	i	0.03	i	i
COc1ccc(-n2nc3c(c2NC(=O)COc2cccc(OC)c2)CS(=O)(=O)C3)cc1	i	i	i	0.34	i	i
CC(=O)N/C(=C\c1ccc(Br)s1)C(=O)O	i	i	i	0.51	i	i
Cc1cccc(OCCOCCN2CCNCC2)c1C	i	i	i	-0.61	i	133*
O=C1CSC(c2cccc([N+](=O)[O-])c2)N1Cc1ccccc1 (configuration not stated)	i	i	i	-4.46*	i	i
CC[C@@H](C)[C@H](NC(=O)OC(C)(C)C)c1nnc(S(=O)(=O)Cc2cc(C)ccc2C)o1	i	i	i	-9.11*	i	i
COC(=O)c1ccc(CN2CCC(Oc3cccc(C(=O)N4CCOCC4)c3)CC2)cc1	i	i	i	-0.62	i	i
C=CCc1cc(OC)ccc1OCCOCCN1CCc2ccccc2C1	i	i	i	-11.8*	i	i
COc1ccc(C(CNC(=O)c2oc3ccc(Cl)cc3c2C)N2CCCCC2)cc1 (configuration not stated)	i	i	-5*	0.92	i	i
O=C(Cc1n[nH]c(=O)c2ccccc12)OCC(=O)c1ccc(F)c(F)c1	i	i	i	-1.27	i	i
Cc1cc(=O)oc2cc(OC(C)C(=O)N3CCCc4ccccc43)ccc12 (configuration not stated)	i	i	i	0.22	i	i
O=C(CSc1nnc(-c2ccncc2)n1Cc1ccco1)OC1CCCCC1	i	i	i	-0.7	i	i
Cc1nn(Cc2ccccc2Cl)c(C)c1C(=O)NC1=NCCS1	i	i	i	1.47	i	i
